Measurements: ChEMBL document CHEMBL1926610, “Design and synthesis of pyridone inhibitors of non-nucleoside reverse transcriptase” (Bioorg Med Chem Lett, 2011)

Assays:
[1] = system: MT4; assay: Cytotoxicity against human MT4 cells up to 8.3 uM; assay type: cell-based
In short: (§1)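 Cytotoxicity in MT-4 human T-lymphoid cells run alongside the cell culture antiviral assay (RPMI 1640, 10% FBS or 50% NHS), tested up to the assay upper limit of 8.3 μM.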

[2] = system: Human immunodeficiency virus; assay: Antiviral activity against Human immunodeficiency virus expressing wild type RT infected in human MT4 cells by p24 antigen assay in the presence of 50% normal human serum; assay type: functional; conditions: Human immunodeficiency virus 1, MT4; read-out: CIC95
In short: (§2)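 CIC95 = concentration at which spread of virus is inhibited by >95% in MT-4 human T-lymphoid cells in RPMI 1640 medium containing either 10% FBS or 50% normal human serum (to assess protein binding). Geometric mean of at least 2 determinations.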

[3] = target: Human immunodeficiency virus type 1 reverse transcriptase (Human immunodeficiency virus 1, UniProt Q72547, Y181C); assay: Inhibition of Human immunodeficiency virus reverse transcriptase Y181C mutant by SPA assay
In short: (§3)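 Scintillation proximity assay (SPA) of mutant RT enzyme inhibition. Values are geometric means of at least two determinations.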

[4] = target: Human immunodeficiency virus type 1 reverse transcriptase (Human immunodeficiency virus 1, UniProt Q72547, K103N); assay: Inhibition of Human immunodeficiency virus reverse transcriptase K103N mutant by SPA assay; in short: as §3
[5] = system: Human immunodeficiency virus; assay: Antiviral activity against Human immunodeficiency virus expressing RT K103N mutant infected in human MT4 cells by p24 antigen assay in the presence of 10% FBS; assay type: functional; conditions: Human immunodeficiency virus 1, MT4; read-out: CIC95
In short: (§4)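 Spread assay in MT-4 human T-lymphoid cells in RPMI 1640 with 10% FBS. CIC95 is the concentration inhibiting viral spread by >95%, reported as the geometric mean of at least 2 determinations. Cytotoxicity was checked up to 8.3 μM.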

[6] = Volume of distribution in Sprague-Dawley rat at 1 mg/kg, iv; assay type: ADME, organism-based; design: dose 1 mg/kg, route intravenous; conditions: in vivo
In short: (§5)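 Sprague Dawley rats dosed iv at 1 mpk in DMSO via indwelling jugular vein cannula, no oral arm. Plasma concentrations by LC-MS.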

[7] = Inhibition of Human immunodeficiency virus wild type reverse transcriptase by SPA assay
In short: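 Wild-type HIV RT enzyme inhibition measured in a standard SPA assay. Values are geometric mean of at least two determinations.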

[8] = system: Human immunodeficiency virus; assay: Antiviral activity against Human immunodeficiency virus expressing wild type RT infected in human MT4 cells by p24 antigen assay in the presence of 10% FBS; assay type: functional; conditions: Human immunodeficiency virus 1, MT4; read-out: CIC95; in short: as §2
[9] = Plasma clearance in Sprague-Dawley rat at 1 mg/kg, iv; assay type: ADME, organism-based; design: dose 1 mg/kg, route intravenous; in short: as §5
[10] = Half life in Sprague-Dawley rat at 1 mg/kg, iv; assay type: ADME, organism-based; design: dose 1 mg/kg, route intravenous; conditions: in vivo; in short: as §5
[11] = Plasma clearance in Sprague-Dawley rat at 10 mg/kg, po and 2 mg/kg, iv; assay type: ADME, organism-based
In short: (§6)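 Sprague Dawley rats given iv dose 2 mpk as a DMSO solution via indwelling jugular vein cannula, and p.o. dose 10 mpk as aqueous methylcellulose (methocel) suspension. Plasma levels by LC-MS; absolute oral bioavailability from comparison of mean plasma AUC. Average of at least 2 rats.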

[12] = system: Human immunodeficiency virus; assay: Antiviral activity against Human immunodeficiency virus expressing wild type RT infected in human MT4 cells by p24 antigen assay in the presence of 50% normal human serum relative to TMC-278; assay type: functional
[13] = system: Human immunodeficiency virus; assay: Antiviral activity against Human immunodeficiency virus expressing RT K103N/Y181C double mutant infected in human MT4 cells by p24 antigen assay in the presence of 10% FBS relative to MK-4965; assay type: functional
[14] = system: Human immunodeficiency virus; assay: Antiviral activity against Human immunodeficiency virus expressing RT K103N/Y181C double mutant infected in human MT4 cells by p24 antigen assay in the presence of 50% normal human serum; assay type: functional; conditions: Human immunodeficiency virus 1, MT4; read-out: CIC95
In short: (§7)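 MT-4 human T-lymphoid cells were kept in RPMI 1640 containing 50% normal human serum to assess protein binding. Readout is CIC95, the concentration blocking >95% of virus spread. Values are geometric means of at least 2 determinations.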

[15] = system: Rattus norvegicus; assay: Dose normalized AUC in Sprague-Dawley rat at 10 mg/kg, po; assay type: ADME, organism-based; design: dose 10 mg/kg, route oral; conditions: in vivo; in short: as §6
[16] = system: MT4; assay: Cytotoxicity against human MT4 cells; assay type: cell-based; in short: as §1
[17] = system: Human immunodeficiency virus; assay: Antiviral activity against Human immunodeficiency virus expressing RT K103N mutant infected in human MT4 cells by p24 antigen assay in the presence of 50% normal human serum; assay type: functional; conditions: Human immunodeficiency virus 1, MT4; read-out: CIC95; in short: as §7
[18] = Oral bioavailability in Sprague-Dawley rat at 10 mg/kg; assay type: ADME, organism-based; conditions: in vivo; in short: as §6
[19] = Half life in Sprague-Dawley rat at 10 mg/kg, po and 2 mg/kg, iv; assay type: ADME, organism-based; conditions: in vivo; in short: as §6
[20] = system: Human immunodeficiency virus; assay: Antiviral activity against Human immunodeficiency virus expressing RT K103N/Y181C double mutant infected in human MT4 cells by p24 antigen assay in the presence of 10% FBS; assay type: functional; conditions: Human immunodeficiency virus 1, MT4; read-out: CIC95; in short: as §4
[21] = system: Human immunodeficiency virus; assay: Antiviral activity against Human immunodeficiency virus expressing RT Y181C mutant infected in human MT4 cells by p24 antigen assay in the presence of 50% normal human serum; assay type: functional; conditions: Human immunodeficiency virus 1, MT4; read-out: CIC95; in short: as §7
[22] = system: Human immunodeficiency virus; assay: Antiviral activity against Human immunodeficiency virus expressing wild type RT infected in human MT4 cells by p24 antigen assay in the presence of 50% normal human serum relative to MK-4965; assay type: functional
[23] = Volume of distribution in Sprague-Dawley rat at 10 mg/kg, po and 2 mg/kg, iv; assay type: ADME, organism-based; conditions: in vivo; in short: as §6
[24] = system: Human immunodeficiency virus; assay: Antiviral activity against Human immunodeficiency virus expressing wild type RT infected in human MT4 cells by p24 antigen assay in the presence of 50% normal human serum relative to UK-453061; assay type: functional
[25] = system: Human immunodeficiency virus; assay: Antiviral activity against Human immunodeficiency virus expressing RT Y181C mutant infected in human MT4 cells by p24 antigen assay in the presence of 10% FBS; assay type: functional; conditions: Human immunodeficiency virus 1, MT4; read-out: CIC95; in short: as §4
[26] = Plasma protein binding in human; assay type: ADME, cell-free; conditions: read-out: PPB (converted)

SMILES	Activity [1]	IC95 [2] [nM]	Ki [3] [nM]	Ki [4] [nM]	IC95 [5] [nM]	Ki [7] [nM]	IC95 [8] [nM]	clearance [11] [mL/min/kg]	IC95 [14] [nM]	AUC/dose [15] [µM·h]	Activity [16]	IC95 [17] [nM]	bioavailability [18] [%]	half-life [19] [h]	IC95 [20] [nM]	IC95 [21] [nM]	Vd [23] [L/kg]	IC95 [25] [nM]	fraction unbound [26]	further results
Cc1ccn(CCc2n[nH]c3ncccc23)c(=O)c1Oc1cc(Cl)cc(C#N)c1	Non-toxic	611	51	58	447	25	248	–	–	–	–	–	–	–	–	–	–	–	–	Vd [6]: 0.6 L/kg; clearance [9]: 31 mL/min/kg; half-life [10]: 0.75 h
N#Cc1cc(Cl)cc(Oc2cc(Cc3n[nH]c4ncccc34)ccc2Cl)c1	–	–	0.51	0.48	211	0.24	22	–	–	–	–	–	–	–	–	–	–	–	–	–
N#Cc1cc(Cl)cc(Oc2c(Cl)ccn(Cc3n[nH]c4ncccc34)c2=O)c1	Non-toxic	7.7	1	1.5	2.9	0.77	2.4	12	69	1.6	Non-toxic	12	57	4	7	20	2	7.8	0.033	fold change (FC) [12]: 4; fold change (FC) [13]: 10; fold change (FC) [22]: 4; fold change (FC) [24]: 4
Cc1cc(/C=C/C#N)cc(C)c1Nc1ccnc(Nc2ccc(C#N)cc2)n1 [RILPIVIRINE]	–	36	–	–	–	–	–	–	311	–	Non-toxic	46	–	–	–	104	–	–	0.003	–
N#Cc1cc(Cl)cc(Oc2c(Cl)c(Cl)cn(Cc3n[nH]c4ncccc34)c2=O)c1	Non-toxic	15	1.3	1.6	11	1	4.6	27	–	0	–	–	0	19	31	–	27	15	–	–
CCc1nn(CCO)c(CC)c1Oc1cc(C#N)cc(C#N)c1 [LERSIVIRINE]	–	40	–	–	–	–	–	–	100	–	Non-toxic	70	–	–	–	68	–	–	0.49	–
N#Cc1cc(Cl)cc(Oc2c(Cl)ccn(Cc3n[nH]c4nc(N)ccc34)c2=O)c1	Non-toxic	11	1.8	2.1	7.1	1.3	1.9	12	–	0.15	–	–	6	1.4	30	–	0.8	63	–	–
N#Cc1cc(Cl)cc(Oc2cc(OCc3n[nH]c4nc(N)ccc34)ccc2Cl)c1	Non-toxic	26	–	–	12	0.2	5	–	589	–	Non-toxic	54	–	–	73	175	–	27	0.035	–
Cc1ccn(Cc2n[nH]c3ncccc23)c(=O)c1Oc1cc(Cl)cc(C#N)c1	Non-toxic	12	3.1	3.7	10	2.5	3.6	11	–	0.31	–	–	8.5	–	31	–	3.7	–	–	–
